Assay results of several laboratories.
Target: Ephrin type-A receptor 2 (EPHA2, Homo sapiens, UniProt P29317)

Structure (SMILES) | read-out | technique | concentration | remaining binding
CN(CCCC(F)(F)F)c1nccc(-c2cnn3ncccc23)n1 | binding |  | 1 µM | 82%
Cc1cnc(Nc2ccc(C(=O)N3CCC(N4CCCC4)CC3)cc2)nc1-c1cc2ccccc2s1 | binding | competition with immobilised ligand | 1 µM | 26%
CCOCCn1cc(C(=O)Nc2ccc(-n3nc(-c4cccnc4)cc3C(F)(F)F)cn2)ccc1=O | cell-free assay | competition with immobilised ligand | 1 µM | 93%
CNC(=O)[C@@H]1CC[C@@H](n2c(-c3ccc4cnccc4c3)nc3ccc(C(=O)NCc4cccc(C(N)=O)c4)cc32)C1 | binding | competition with immobilised ligand | 1 µM | 98%
C[C@@H]1CCN(c2nccc(-c3cnn4ncccc34)n2)C1 | binding |  | 1 µM | 93%
O=C(NCCCN1CCOCC1)c1ccc(Nc2ncc(Cl)c(-c3ccc(Cl)s3)n2)cc1 | binding | competition with immobilised ligand | 1 µM | 100%
CS(=O)(=O)c1cc(C2(NC(=O)c3cncc4c3cnn4-c3ccc(F)cc3)CC2)ccn1 | cell-free assay | competition with immobilised ligand | 1 µM | 100%
C[C@@H](c1ccc(-n2cnc3c(N)ncnc32)cc1)N1CCc2nn(C)c(Cc3ccccc3)c2C1=O | binding | competition with immobilised ligand | 0.1 µM | 100%
Cc1noc([C@H]2C[C@@H](c3ccc(C(F)(F)F)cc3)CN(C(=O)N3CCS(=O)(=O)C3)C2)n1 | cell-free assay | competition with immobilised ligand | 1 µM | 100%
CN(C)c1nccc(-c2cnn3ncccc23)n1 | binding |  | 1 µM | 85%
CC(C)(C)c1ccc(-c2nc(CBr)nn2-c2cccc(O)c2)cc1 | cell-free assay | competition with immobilised ligand | 10 µM | 89%
Cc1nc(C2CCN(C(=O)c3ccc(OC(F)(F)F)cc3N)CC2)c2ncc(N3CCN(C)CC3)cc2n1 | cell-free assay | competition with immobilised ligand | 1 µM | 100%
N[C@H]1CCN(c2nccc(-c3cnn4ncccc34)n2)C1 | binding |  | 1 µM | 87%
C[C@@H]1CN(c2ccc3ncc(-c4ccc5[nH]nc(C6CC6)c5c4)n3n2)C[C@H](C)O1 | binding | competition with immobilised ligand | 50 nM | 86%
CC1CCCN1c1nccc(-c2cnn3ncccc23)n1 (stereo not shown) | binding |  | 1 µM | 99%
Cc1cc(C)c(-n2ccn3nc(-c4cccnc4)cc23)cc1NC(=O)c1cc(C#N)cc(S(F)(F)(F)(F)F)c1 | cell-free assay | competition with immobilised ligand | 0.1 µM | 79.6%
O=C(NCCCN1CCOCC1)c1ccc(Nc2nccc(-c3cc4ccccc4s3)n2)cc1 | binding | competition with immobilised ligand | 1 µM | 72%
COc1ccnn2ncc(-c3ccnc(N(C)C)n3)c12 | binding |  | 1 µM | 100%
CO[C@@H](C)c1c(Nc2ccc([C@H](N(C)C(=O)C3CCS(=O)(=O)CC3)C(F)(F)F)cc2)cnc2cc(Cl)nn12 | cell-free assay | competition with immobilised ligand | 1 µM | 100%
O=C(NCC1CCOCC1)c1n[nH]cc1NC(=O)c1c(F)cccc1F | binding | competition with immobilised ligand | 1 µM | 100%
C=CC(=O)N1CCC(C(=O)NCC(=O)N2CCN(c3nc(-c4cnc(N)nc4C(F)F)nc(N4CCOCC4)n3)CC2)CC1 | binding | competition with immobilised ligand | 1 µM | 95%
Nc1cnc(N2CCc3cc(S(=O)(=O)Nc4c(F)cc(Cl)cc4F)cc(N4CCCC4=O)c32)nc1 | cell-free assay | competition with immobilised ligand | 1 µM | 100%
COc1cnc(Nc2cccc(S(N)(=O)=O)c2)nc1N1CCN(c2ccccc2)CC1 | binding | competition with immobilised ligand | 1 µM | 100%
F[C@@H]1CCN(c2nccc(-c3cnn4ncccc34)n2)C1 | binding |  | 1 µM | 100%
C[C@H](c1ccnc(Nc2nc3ccc(-c4cc(N(C)C)ncn4)cc3[nH]2)c1)N1CCN(C(=O)CC(F)(F)F)CC1 | cell-free assay | competition with immobilised ligand | 0.1 µM | 100%
